Measurements published in paper PMC9476207 (ACS Omega, 2022).

Assays:
Test in all cases: NCI-60 single-dose antiproliferative screen
Format in all cases: cell-based
SF-539 = conditions: Homo sapiens, SF-539, 48 h, read-out: growth percent
Procedure, shortened: (§1)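 Cells grown in RPMI 1640 with 5% FBS and 2 mM L-glutamine, plated and held 24 h at 37 °C; time-zero plates TCA-fixed. DMSO stocks were diluted in gentamicin-containing medium to a final 10^-5 M, with a DMSO-only control. Exposure 48 h, 5% CO2. Adherent cells TCA-fixed 1 h at 4 °C, stained with 0.4% SRB, solubilised in 10 mM Trizma base, read at 515 nm. Growth percent derived from ODtzero, ODtest and ODctrl.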

COLO205 = conditions: Homo sapiens, COLO 205, 48 h, read-out: growth percent
Procedure, shortened: (§2)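 NCI-60 protocol. Lines were grown in RPMI 1640 with 5% FBS and 2 mM L-glutamine, plated and incubated 24 h at 37 °C; time-zero plates were TCA-fixed. The test compound was dissolved in DMSO, diluted in medium with 50 μg/mL gentamicin and given once at a final 10^-5 M (DMSO control) for 48 h. Cells were fixed with cold TCA (1 h, 4 °C) and stained with 0.4% SRB in 1% acetic acid for 10 min. Dye was dissolved in 10 mM Trizma base and read at 515 nm. Growth percent was calculated from time-zero, test and control ODs.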

HS 578T = conditions: Homo sapiens, 48 h, read-out: growth percent
Procedure, shortened: as §2

MDA-MB-468 = conditions: Homo sapiens, MDA-MB-468, 48 h, read-out: growth percent
Procedure, shortened: as §2

SF-295 = conditions: Homo sapiens, SF-295, 48 h, read-out: growth percent
Procedure, shortened: as §2

HCC-2998 = conditions: Homo sapiens, HCC 2998, 48 h, read-out: growth percent
Procedure, shortened: as §2

SW-620 = conditions: Homo sapiens, SW-620, 48 h, read-out: growth percent
Procedure, shortened: as §1

DU-145 = conditions: Homo sapiens, DU-145, 48 h, read-out: growth percent
Procedure, shortened: as §2

CAKI-1 = conditions: Homo sapiens, CAKI-1, 48 h, read-out: growth percent
Procedure, shortened: as §2

SF-268 = conditions: Homo sapiens, SF-268, 48 h, read-out: growth percent
Procedure, shortened: as §2

SK-OV-3 = conditions: Homo sapiens, SK-OV-3, 48 h, read-out: growth percent
Procedure, shortened: as §1

IGROV1 = conditions: Homo sapiens, IGROV-1, 48 h, read-out: growth percent
Procedure, shortened: as §2

RPMI-8226 = conditions: Homo sapiens, RPMI-8226, 48 h, read-out: growth percent
Procedure, shortened: as §2

NCI-H522 = conditions: Homo sapiens, NCI-H522, 48 h, read-out: growth percent
Procedure, shortened: as §2

NCI-H23 = conditions: Homo sapiens, NCI-H23, 48 h, read-out: growth percent
Procedure, shortened: as §2

HT29 = conditions: Homo sapiens, HT-29, 48 h, read-out: growth percent
Procedure, shortened: as §2

MCF-7 = conditions: Homo sapiens, MCF7, 48 h, read-out: growth percent
Procedure, shortened: as §2

UACC-257 = conditions: Homo sapiens, UACC-257, 48 h, read-out: growth percent
Procedure, shortened: as §1

SR = conditions: Homo sapiens, 48 h, read-out: growth percent
Procedure, shortened: as §1

UO-31 = conditions: Homo sapiens, UO-31, 48 h, read-out: growth percent
Procedure, shortened: as §1

SK-MEL-2 = conditions: Homo sapiens, SK-MEL-2, 48 h, read-out: growth percent
Procedure, shortened: as §1

RXF 393 = conditions: Homo sapiens, RXF 393, 48 h, read-out: growth percent
Procedure, shortened: as §2

NCI-H322M = conditions: Homo sapiens, 48 h, read-out: growth percent
Procedure, shortened: as §2

NCI-H226 = conditions: Homo sapiens, NCI-H226, 48 h, read-out: growth percent
Procedure, shortened: as §2

UACC-62 = conditions: Homo sapiens, UACC-62, 48 h, read-out: growth percent
Procedure, shortened: as §1

CCRF-CEM = conditions: Homo sapiens, 48 h, read-out: growth percent
Procedure, shortened: as §2

SNB-19 = conditions: Homo sapiens, SNB-19, 48 h, read-out: growth percent
Procedure, shortened: as §1

MDA-MB-435 = conditions: Homo sapiens, MDA-MB-435, 48 h, read-out: growth percent
Procedure, shortened: as §2

MOLT-4 = conditions: Homo sapiens, MOLT-4, 48 h, read-out: growth percent
Procedure, shortened: as §2

HOP-62 = conditions: Homo sapiens, HOP-62, 48 h, read-out: growth percent
Procedure, shortened: as §2

A549/ATCC = conditions: Homo sapiens, A549, 48 h, read-out: growth percent
Procedure, shortened: as §2

KM12 = conditions: Homo sapiens, KM12, 48 h, read-out: growth percent
Procedure, shortened: as §2

SN12C = conditions: Homo sapiens, 48 h, read-out: growth percent
Procedure, shortened: as §1

NCI-H460 = conditions: Homo sapiens, NCI-H460, 48 h, read-out: growth percent
Procedure, shortened: as §2

T-47D = conditions: Homo sapiens, T47D, 48 h, read-out: growth percent
Procedure, shortened: as §1

TK-10 = conditions: Homo sapiens, TK-10, 48 h, read-out: growth percent
Procedure, shortened: as §1

COc1cc(CNC(=O)CCCC/C=C/C(C)C)ccc1OCc1cn(-c2ccccc2F)nn1 [14i, (E)-N-(4-((1-(2-Fluorophenyl)-1H-1,2,3-triazol-4-yl)methoxy)-3-methoxybenzyl)-8-methylnon-6-enamide]
activity at 10 µM (SF-539): 105%
activity at 10 µM (COLO205): 116%
activity at 10 µM (HS 578T): 87.7%
activity at 10 µM (MDA-MB-468): 92.8%
activity at 10 µM (SF-295): 99%
activity at 10 µM (HCC-2998): 97.2%
activity at 10 µM (SW-620): 98.1%
activity at 10 µM (DU-145): 106%
activity at 10 µM (CAKI-1): 90.6%
activity at 10 µM (SF-268): 95%
activity at 10 µM (SK-OV-3): 97.8%
activity at 10 µM (IGROV1): 101%
activity at 10 µM (RPMI-8226): 81.3%
activity at 10 µM (NCI-H522): 77.5%
activity at 10 µM (NCI-H23): 95.3%
activity at 10 µM (HT29): 107%
activity at 10 µM (MCF-7): 97.1%
activity at 10 µM (UACC-257): 95%
activity at 10 µM (SR): 81.5%
activity at 10 µM (UO-31): 77.1%
activity at 10 µM (SK-MEL-2): 106%
activity at 10 µM (RXF 393): 103%
activity at 10 µM (NCI-H322M): 90.2%
activity at 10 µM (NCI-H226): 81.3%
activity at 10 µM (UACC-62): 76.2%
activity at 10 µM (CCRF-CEM): 88.6%
activity at 10 µM (SNB-19): 84.8%
activity at 10 µM (MDA-MB-435): 101%
activity at 10 µM (MOLT-4): 90.9%
activity at 10 µM (HOP-62): 85%
activity at 10 µM (A549/ATCC): 91.3%
activity at 10 µM (KM12): 98.9%
activity at 10 µM (SN12C): 92.7%
activity at 10 µM (NCI-H460): 104%
activity at 10 µM (T-47D): 83.1%
activity at 10 µM (TK-10): 111%

COc1cc(CNC(=O)CCCC/C=C/C(C)C)ccc1OCc1cn(-c2ccc(C#N)cc2)nn1 [14j, (E)-N-(4-((1-(4-Cyanophenyl)-1H-1,2,3-triazol-4-yl)methoxy)-3-methoxybenzyl)-8-methylnon-6-enamide]
activity at 10 µM (SF-539): 94.5%
activity at 10 µM (COLO205): 117%
activity at 10 µM (HS 578T): 95%
activity at 10 µM (MDA-MB-468): 74.9%
activity at 10 µM (SF-295): 102%
activity at 10 µM (HCC-2998): 94.5%
activity at 10 µM (SW-620): 98%
activity at 10 µM (DU-145): 44.4%
activity at 10 µM (CAKI-1): 74.6%
activity at 10 µM (SF-268): 90.9%
activity at 10 µM (SK-OV-3): 88.2%
activity at 10 µM (IGROV1): 100%
activity at 10 µM (RPMI-8226): 65.4%
activity at 10 µM (NCI-H522): 88.2%
activity at 10 µM (NCI-H23): 72.1%
activity at 10 µM (HT29): 95.6%
activity at 10 µM (MCF-7): 103%
activity at 10 µM (UACC-257): 94.3%
activity at 10 µM (SR): 76.3%
activity at 10 µM (UO-31): 112%
activity at 10 µM (SK-MEL-2): 98.4%
activity at 10 µM (RXF 393): 90.8%
activity at 10 µM (NCI-H322M): 95.3%
activity at 10 µM (NCI-H226): 100%
activity at 10 µM (UACC-62): 81.8%
activity at 10 µM (CCRF-CEM): 86.2%
activity at 10 µM (SNB-19): 81.9%
activity at 10 µM (MDA-MB-435): 108%
activity at 10 µM (MOLT-4): 88.4%
activity at 10 µM (HOP-62): 103%
activity at 10 µM (A549/ATCC): 84.8%
activity at 10 µM (KM12): 91.5%
activity at 10 µM (SN12C): 98.3%
activity at 10 µM (NCI-H460): 93%
activity at 10 µM (T-47D): 76.8%
activity at 10 µM (TK-10): 91.8%

COc1cc(CNC(=O)CCCC/C=C/C(C)C)ccc1OCc1cn(-c2ccc(Br)cc2)nn1 [14k, (E)-N-(4-((1-(4-Bromophenyl)-1H-1,2,3-triazol-4-yl)methoxy)-3-methoxybenzyl)-8-methylnon-6-enamide]
activity at 10 µM (SF-539): 92.4%
activity at 10 µM (COLO205): 103%
activity at 10 µM (HS 578T): 90.5%
activity at 10 µM (MDA-MB-468): 68.2%
activity at 10 µM (SF-295): 85.4%
activity at 10 µM (HCC-2998): 88.8%
activity at 10 µM (SW-620): 94.7%
activity at 10 µM (DU-145): 98.8%
activity at 10 µM (CAKI-1): 74.3%
activity at 10 µM (SF-268): 78.9%
activity at 10 µM (SK-OV-3): 74.8%
activity at 10 µM (IGROV1): 72.7%
activity at 10 µM (RPMI-8226): 57.4%
activity at 10 µM (NCI-H522): 82.5%
activity at 10 µM (NCI-H23): 70.2%
activity at 10 µM (HT29): 98.1%
activity at 10 µM (MCF-7): 76.2%
activity at 10 µM (UACC-257): 90.5%
activity at 10 µM (SR): 67.2%
activity at 10 µM (UO-31): 67.9%
activity at 10 µM (SK-MEL-2): 95.2%
activity at 10 µM (RXF 393): 105%
activity at 10 µM (NCI-H322M): 90.6%
activity at 10 µM (NCI-H226): 86.3%
activity at 10 µM (UACC-62): 63%
activity at 10 µM (CCRF-CEM): 94.2%
activity at 10 µM (SNB-19): 80.9%
activity at 10 µM (MDA-MB-435): 107%
activity at 10 µM (MOLT-4): 77.5%
activity at 10 µM (HOP-62): 88.2%
activity at 10 µM (A549/ATCC): 88.5%
activity at 10 µM (KM12): 94.3%
activity at 10 µM (SN12C): 83%
activity at 10 µM (NCI-H460): 72.1%
activity at 10 µM (T-47D): 68.4%
activity at 10 µM (TK-10): 118%

COc1cc(CNC(=O)CCCC/C=C/C(C)C)ccc1OCc1cn(-c2ccccc2OC)nn1 [14l, (E)-N-(3-Methoxy-4-((1-(2-methoxyphenyl)-1H-1,2,3-triazol-4-yl)methoxy)benzyl)-8-methylnon-6-enamide]
activity at 10 µM (SF-539): 106%
activity at 10 µM (COLO205): 117%
activity at 10 µM (HS 578T): 83%
activity at 10 µM (MDA-MB-468): 75.5%
activity at 10 µM (SF-295): 108%
activity at 10 µM (HCC-2998): 117%
activity at 10 µM (SW-620): 97%
activity at 10 µM (DU-145): 83.1%
activity at 10 µM (CAKI-1): 79.9%
activity at 10 µM (SF-268): 92.6%
activity at 10 µM (SK-OV-3): 99.8%
activity at 10 µM (IGROV1): 104%
activity at 10 µM (RPMI-8226): 71.2%
activity at 10 µM (NCI-H522): 63.9%
activity at 10 µM (NCI-H23): 96%
activity at 10 µM (HT29): 98.7%
activity at 10 µM (MCF-7): 98.2%
activity at 10 µM (UACC-257): 85.2%
activity at 10 µM (SR): 77.4%
activity at 10 µM (UO-31): 105%
activity at 10 µM (SK-MEL-2): 89.8%
activity at 10 µM (RXF 393): 101%
activity at 10 µM (NCI-H322M): 92.2%
activity at 10 µM (NCI-H226): 80.5%
activity at 10 µM (UACC-62): 75.1%
activity at 10 µM (CCRF-CEM): 83.7%
activity at 10 µM (SNB-19): 91.6%
activity at 10 µM (MDA-MB-435): 110%
activity at 10 µM (MOLT-4): 79.7%
activity at 10 µM (HOP-62): 88.7%
activity at 10 µM (A549/ATCC): 86%
activity at 10 µM (KM12): 98.2%
activity at 10 µM (SN12C): 98%
activity at 10 µM (NCI-H460): 104%
activity at 10 µM (T-47D): 92.2%
activity at 10 µM (TK-10): 90.2%
